As usually defined, the Ki is a measure of affinity in units of concentration, obtained from inhibition or displacement. Broadly, the MRT is the average time that molecules of a dose stay in the body. In general, clearance refers to the volume of plasma or blood freed of the substance per unit of time. High values mean a high capacity for elimination, low ones a low capacity for elimination.

A short description of data set [1]: Inhibition of human coagulation chymotrypsin using MeO-Suc-Arg-Pro-Tyr-pNA as substrate by spectrophotometric analysis. In a few lines: (§1)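 Purified human enzymes; reaction started by adding enzyme to substrate with or without inhibitor, excess substrate and inhibitor over enzyme, 1% DMSO, room temperature, 10–120 min. pNA read at 405 nm. FXIa, FXIIa and chymotrypsin in HEPES pH 7.4 with NaCl, KCl and PEG; FXa and kallikrein in phosphate pH 7.5; FVIIa in HEPES with CaCl2. IC50 from duplicates over 8–11 concentrations, converted to Ki assuming competitive inhibition.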

A short description of data set [2]: Anticoagulant activity in healthy human plasma assessed as concentration required to 2 fold prolong clotting time by aPTT assay. Format: functional. In a few lines:
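Citrated human plasma from healthy volunteers (one-tenth volume 0.11 M buffered citrate; spun 2000g, 10 min, kept on ice). Inhibitor from 10 mM DMSO stock, diluted in plasma, up to seven concentrations. aPTT with Alexin: plasma warmed 1 min at 37 °C, reagent added, CaCl2 2 min later. Duplicates, as ratio to baseline. EC2x by linear interpolation, as total plasma concentration.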

The next data set deals with Coagulation factor XI (Homo sapiens, UniProt P03951). Briefly: Inhibition of human coagulation factor 11a using p-nitroaniline as substrate assessed as substrate hydrolysis by spectrophotometrically. In a few lines:
as §1

Data set [3] can be described thus: Mean residence time in rabbit plasma at 0.5 mg/kg, iv. The format is ADME, organism-based, Oryctolagus cuniculus. Further details: dose 0.5 mg/kg, route intravenous. In a few lines:
(§2)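 Single iv dose of 0.5 mg/kg in rabbits; concentrations measured in rabbit plasma.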

A further data set addresses Plasma kallikrein (Homo sapiens, UniProt P03952). Briefly: Inhibition of human plasma kallikrein using H-D-Pro-Phe-Arg-pNA as substrate. In a few lines:
as §1

The next data set relates to Oryctolagus cuniculus. Briefly: Clearance in rabbit plasma at 0.5 mg/kg, iv. On the set-up: dose 0.5 mg/kg, route intravenous. The format is ADME, organism-based. Conditions: in vivo. In a few lines:
as §2

The target of another data set is T1, Coagulation factor VII (Homo sapiens, UniProt P08709).
T1 sequence (P08709 whole entry): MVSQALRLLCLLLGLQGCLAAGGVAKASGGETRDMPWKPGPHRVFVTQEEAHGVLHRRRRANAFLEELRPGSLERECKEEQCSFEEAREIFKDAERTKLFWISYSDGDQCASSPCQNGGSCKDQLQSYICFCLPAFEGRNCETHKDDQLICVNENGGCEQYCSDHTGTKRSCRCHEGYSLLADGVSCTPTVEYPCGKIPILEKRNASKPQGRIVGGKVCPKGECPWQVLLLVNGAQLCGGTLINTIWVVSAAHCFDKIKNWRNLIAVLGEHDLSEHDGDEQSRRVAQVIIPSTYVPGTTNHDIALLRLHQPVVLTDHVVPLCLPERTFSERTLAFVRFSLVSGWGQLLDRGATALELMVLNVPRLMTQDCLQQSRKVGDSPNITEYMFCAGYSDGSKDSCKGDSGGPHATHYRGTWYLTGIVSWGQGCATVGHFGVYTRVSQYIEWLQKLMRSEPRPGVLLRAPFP
Briefly: Inhibition of human coagulation factor 7a using H-(D)-Ile-Pro-Arg-pNA as substrate by spectrophotometric analysis. In a few lines:
as §1

The nature of data set [4]: Plasma protein binding in rabbit at 0.5 mg/kg, iv. The format is ADME, organism-based, Oryctolagus cuniculus. On the set-up: dose 0.5 mg/kg, route intravenous. Conditions: read-out: PPB (converted).
The next data set addresses T2, Coagulation factor X (Oryctolagus cuniculus, UniProt O19045).
T2 sequence (O19045 whole entry): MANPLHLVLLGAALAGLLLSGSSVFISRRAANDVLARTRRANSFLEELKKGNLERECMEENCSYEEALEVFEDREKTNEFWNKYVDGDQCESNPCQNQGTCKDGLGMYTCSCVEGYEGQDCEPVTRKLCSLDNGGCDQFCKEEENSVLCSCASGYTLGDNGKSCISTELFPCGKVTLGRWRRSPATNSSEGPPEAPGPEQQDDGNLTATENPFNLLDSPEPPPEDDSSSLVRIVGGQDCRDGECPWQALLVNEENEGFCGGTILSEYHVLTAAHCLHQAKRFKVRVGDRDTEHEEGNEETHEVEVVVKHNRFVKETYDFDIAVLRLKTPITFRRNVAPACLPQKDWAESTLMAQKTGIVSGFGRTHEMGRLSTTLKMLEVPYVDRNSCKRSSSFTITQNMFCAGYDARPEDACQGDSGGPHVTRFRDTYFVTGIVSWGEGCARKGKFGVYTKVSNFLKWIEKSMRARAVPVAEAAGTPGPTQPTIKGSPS
Briefly: Inhibition of rabbit coagulation factor 10a using N-benzoyl-Ile-Glu-(OH, OMe)-Gly-Arg-pNA as substrate by spectrophotometric analysis.

Some results are limits rather than exact numbers.

Chain of Plasma kallikrein (P03952 20-390 limits assumed): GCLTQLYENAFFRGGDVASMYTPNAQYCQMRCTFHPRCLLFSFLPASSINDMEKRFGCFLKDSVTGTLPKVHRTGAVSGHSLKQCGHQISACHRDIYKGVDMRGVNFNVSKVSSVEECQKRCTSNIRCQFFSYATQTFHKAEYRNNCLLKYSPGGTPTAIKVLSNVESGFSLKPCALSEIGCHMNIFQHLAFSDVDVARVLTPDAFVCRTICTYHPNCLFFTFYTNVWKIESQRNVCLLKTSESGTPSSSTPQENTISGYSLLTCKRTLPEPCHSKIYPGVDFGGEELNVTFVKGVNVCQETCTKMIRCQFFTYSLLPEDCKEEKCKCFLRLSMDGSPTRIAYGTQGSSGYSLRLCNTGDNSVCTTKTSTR
Chain of Plasma kallikrein (P03952 391-638 limits assumed): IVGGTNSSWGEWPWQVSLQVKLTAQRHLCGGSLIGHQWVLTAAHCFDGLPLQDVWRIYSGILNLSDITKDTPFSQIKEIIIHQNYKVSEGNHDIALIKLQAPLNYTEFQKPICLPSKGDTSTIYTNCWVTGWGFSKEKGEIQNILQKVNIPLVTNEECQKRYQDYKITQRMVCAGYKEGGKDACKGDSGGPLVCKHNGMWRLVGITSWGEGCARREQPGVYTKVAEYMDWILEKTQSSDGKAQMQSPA
Chain of Coagulation factor XI (P03951 19-387 limits assumed): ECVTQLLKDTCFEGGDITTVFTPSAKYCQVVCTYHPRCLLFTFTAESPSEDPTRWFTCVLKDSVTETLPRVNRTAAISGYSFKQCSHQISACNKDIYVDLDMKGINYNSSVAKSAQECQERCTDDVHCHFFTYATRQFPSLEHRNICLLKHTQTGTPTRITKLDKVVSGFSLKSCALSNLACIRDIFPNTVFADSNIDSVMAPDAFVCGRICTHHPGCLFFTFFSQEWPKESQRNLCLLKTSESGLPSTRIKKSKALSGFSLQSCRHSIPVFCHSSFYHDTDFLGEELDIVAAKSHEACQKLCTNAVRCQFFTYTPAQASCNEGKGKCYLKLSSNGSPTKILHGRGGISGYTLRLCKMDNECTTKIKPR
Chain of Coagulation factor XI (P03951 388-625 limits assumed): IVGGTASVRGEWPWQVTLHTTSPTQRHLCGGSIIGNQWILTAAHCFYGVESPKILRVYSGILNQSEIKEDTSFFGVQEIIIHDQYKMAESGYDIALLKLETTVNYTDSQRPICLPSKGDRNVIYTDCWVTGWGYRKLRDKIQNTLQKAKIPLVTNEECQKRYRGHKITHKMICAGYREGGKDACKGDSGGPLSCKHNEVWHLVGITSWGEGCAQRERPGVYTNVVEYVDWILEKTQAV

As for `NC[C@H]1CC[C@H](C(=O)N[C@@H](Cc2ccccc2)c2nc(-c3ccc4c(N)n[nH]c4c3)c(Cl)[nH]2)CC1.O=C(O)C(F)(F)F`, the Ki is > 20800 nM in data set [1]; 0.3 nM at Coagulation factor XI; 5 nM on Plasma kallikrein; 4220 nM at Coagulation factor VII; > 10000 nM at Coagulation factor X. Moreover, the 2aPTT in [2] was determined as 1 µM. Moreover, the MRT in data set [3] stood at 36 min. The clearance in the data set with Oryctolagus cuniculus was 20 mL/min/kg. Further, the fraction unbound in data set [4] is 0.15.

Values taken from ChEMBL document CHEMBL3351269, “Phenylimidazoles as potent and selective inhibitors of coagulation factor XIa with in vivo antithrombotic activity” (J Med Chem, 2014).
